Source: ChEMBL document CHEMBL1212799 (2010)
In brackets after ≈: the same amount, converted by molar mass.

Columns and labels:
Klebsiella pneumoniae [1] = assay: Antibacterial activity against Klebsiella pneumoniae isolate 328A in vitro pharmacodynamic model; format: functional
In short: (§1)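 Inoculum 10^6 CFU/ml; dosing began 0.5 h after inoculation. Two treated models plus one untreated control per isolate; blood-agar counts; change in log10 CFU/ml over 24 h (detection limit 10^1); drug levels checked by HPLC.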

Klebsiella pneumoniae [2] = assay: Antibacterial activity against Klebsiella pneumoniae isolate 351 in vitro pharmacodynamic model; format: functional; in short: as §1
Klebsiella pneumoniae [3] = assay: Antibacterial activity against Klebsiella pneumoniae isolate 334 in vitro pharmacodynamic model; format: functional
In short: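 Simulated peak 38.4 µg/ml, trough 3.04 µg/ml. CAMHB at 37°C, 10^6 CFU/ml from overnight culture, drug started at 0.5 h. Two treated models plus one growth control. Change in log10 CFU/ml over 24 h on blood agar. Detection limit 10^1 CFU/ml.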

Klebsiella pneumoniae [4] = assay: fT>MIC in Klebsiella pneumoniae isolate 328A at 2 gram for every 8 hrs administered as 3 hrs infusion over 24 hrs in in vitro pharmcodynamic model; format: functional
In short: (§2)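 Samples assayed by HPLC (linear 0.25–40 µg/ml). Time free drug stayed above the modal triplicate broth-microdilution MIC (CLSI) calculated for each 8-h interval.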

Klebsiella pneumoniae [5] = assay: fT>MIC in Klebsiella pneumoniae isolate 351 at 2 gram for every 8 hrs administered as 3 hrs infusion over 24 hrs in in vitro pharmcodynamic model; format: functional; in short: as §2
Klebsiella pneumoniae [6] = assay: fT>MIC in Klebsiella pneumoniae isolate 354 at 2 gram for every 8 hrs administered as 3 hrs infusion over 24 hrs in in vitro pharmcodynamic model; format: functional; in short: as §2
Klebsiella pneumoniae [7] = assay: fT>MIC in Klebsiella pneumoniae isolate 353 at 2 gram for every 8 hrs administered as 3 hrs infusion over 24 hrs in in vitro pharmcodynamic model; format: functional, isoalte 353; in short: as §2
Klebsiella pneumoniae [8] = assay: fT>MIC in Klebsiella pneumoniae isolate 334 at 2 gram for every 8 hrs administered as 3 hrs infusion over 24 hrs in in vitro pharmcodynamic model; format: functional; in short: as §2
Klebsiella pneumoniae [9] = assay: fT>MIC in Klebsiella pneumoniae isolate 361 at 2 gram for every 8 hrs administered as 3 hrs infusion over 24 hrs in in vitro pharmcodynamic model; format: functional; in short: as §2
Pseudomonas aeruginosa [10] = assay: fT>MIC in Pseudomonas aeruginosa isolate 1038 at 2 gram for every 8 hrs administered as 3 hrs infusion over 24 hrs in in vitro pharmcodynamic model; format: functional
Pseudomonas aeruginosa [11] = assay: fT>MIC in Pseudomonas aeruginosa isolate 896 at 2 gram for every 8 hrs administered as 3 hrs infusion over 24 hrs in in vitro pharmcodynamic model; format: functional
Pseudomonas aeruginosa [12] = assay: fT>MIC in Pseudomonas aeruginosa isolate 988 at 2 gram for every 8 hrs administered as 3 hrs infusion over 24 hrs in in vitro pharmcodynamic model; format: functional
Klebsiella pneumoniae [13] = assay: fT>MIC in Klebsiella pneumoniae isolate 328A at 2 gram for every 8 hrs administered as 3 hrs infusion measured over 0-8 hrs in in vitro pharmcodynamic model; format: functional; in short: as §2
Klebsiella pneumoniae [14] = assay: fT>MIC in Klebsiella pneumoniae isolate 353 at 2 gram for every 8 hrs administered as 3 hrs infusion measured over 0-8 hrs in in vitro pharmcodynamic model; format: functional, isoalte 353; in short: as §2
Klebsiella pneumoniae [15] = assay: fT>MIC in Klebsiella pneumoniae isolate 357 at 2 gram for every 8 hrs administered as 3 hrs infusion measured over 0-8 hrs in in vitro pharmcodynamic model; format: functional; in short: as §2
Pseudomonas aeruginosa [16] = assay: fT>MIC in Pseudomonas aeruginosa isolate 1030 at 2 gram for every 8 hrs administered as 3 hrs infusion measured over 0-8 hrs in in vitro pharmcodynamic model; format: functional
Pseudomonas aeruginosa [17] = assay: fT>MIC in Pseudomonas aeruginosa isolate 896 at 2 gram for every 8 hrs administered as 3 hrs infusion measured over 0-8 hrs in in vitro pharmcodynamic model; format: functional
Klebsiella pneumoniae [18] = assay: fT>MIC in Klebsiella pneumoniae isolate 377 at 2 gram for every 8 hrs administered as 3 hrs infusion measured over 8-16 hrs in in vitro pharmcodynamic model; format: functional
Klebsiella pneumoniae [19] = assay: fT>MIC in Klebsiella pneumoniae isolate 328A at 2 gram for every 8 hrs administered as 3 hrs infusion measured over 8-16 hrs in in vitro pharmcodynamic model; format: functional; in short: as §2
Klebsiella pneumoniae [20] = assay: fT>MIC in Klebsiella pneumoniae isolate 360 at 2 gram for every 8 hrs administered as 3 hrs infusion measured over 8-16 hrs in in vitro pharmcodynamic model; format: functional; in short: as §2
Klebsiella pneumoniae [21] = assay: fT>MIC in Klebsiella pneumoniae isolate 368 at 2 gram for every 8 hrs administered as 3 hrs infusion measured over 8-16 hrs in in vitro pharmcodynamic model; format: functional
Klebsiella pneumoniae [22] = assay: fT>MIC in Klebsiella pneumoniae isolate 375 at 2 gram for every 8 hrs administered as 3 hrs infusion measured over 8-16 hrs in in vitro pharmcodynamic model; format: functional
Klebsiella pneumoniae [23] = assay: fT>MIC in Klebsiella pneumoniae isolate 361 at 2 gram for every 8 hrs administered as 3 hrs infusion measured over 8-16 hrs in in vitro pharmcodynamic model; format: functional; in short: as §2
Pseudomonas aeruginosa [24] = assay: fT>MIC in Pseudomonas aeruginosa isolate 762 at 2 gram for every 8 hrs administered as 3 hrs infusion measured over 8-16 hrs in in vitro pharmcodynamic model; format: functional
Pseudomonas aeruginosa [25] = assay: fT>MIC in Pseudomonas aeruginosa isolate 988 at 2 gram for every 8 hrs administered as 3 hrs infusion measured over 8-16 hrs in in vitro pharmcodynamic model; format: functional
Klebsiella pneumoniae [26] = assay: fT>MIC in Klebsiella pneumoniae isolate 328A at 2 gram for every 8 hrs administered as 3 hrs infusion measured over 16-24 hrs in in vitro pharmcodynamic model; format: functional; in short: as §2
Klebsiella pneumoniae [27] = assay: fT>MIC in Klebsiella pneumoniae isolate 368 at 2 gram for every 8 hrs administered as 3 hrs infusion measured over 16-24 hrs in in vitro pharmcodynamic model; format: functional
Pseudomonas aeruginosa [28] = assay: fT>MIC in Pseudomonas aeruginosa isolate 1030 at 2 gram for every 8 hrs administered as 3 hrs infusion measured over 16-24 hrs in in vitro pharmcodynamic model; format: functional
Pseudomonas aeruginosa [29] = assay: fT>MIC in Pseudomonas aeruginosa isolate 1177 at 2 gram for every 8 hrs administered as 3 hrs infusion measured over 16-24 hrs in in vitro pharmcodynamic model; format: functional
Pseudomonas aeruginosa [30] = assay: fT>MIC in Pseudomonas aeruginosa isolate 762 at 2 gram for every 8 hrs administered as 3 hrs infusion measured over 16-24 hrs in in vitro pharmcodynamic model; format: functional
Klebsiella pneumoniae [31] = assay: Antibacterial activity against Klebsiella pneumoniae isolate 357 assessed as reduction of bacterial count at 16 ug/ml within 6 hrs in vitro pharmacodynamic model; format: functional
Klebsiella pneumoniae [32] = assay: Antibacterial activity against Klebsiella pneumoniae isolate 353 assessed as reduction of bacterial count at 16 ug/ml within 6 hrs in vitro pharmacodynamic model; format: functional, isoalte 353
Klebsiella pneumoniae [33] = assay: Antibacterial activity against Klebsiella pneumoniae isolate 354 assessed as reduction of bacterial count at 8 ug/ml within 6 hrs in vitro pharmacodynamic model; format: functional
Klebsiella pneumoniae [34] = assay: Antibacterial activity against Klebsiella pneumoniae isolate 351 assessed as reduction of bacterial count at 8 ug/ml within 6 hrs in vitro pharmacodynamic model; format: functional
Klebsiella pneumoniae [35] = assay: Antibacterial activity against Klebsiella pneumoniae isolate 377 assessed as reduction of bacterial count at 2 ug/ml within 6 hrs in vitro pharmacodynamic model; format: functional
Klebsiella pneumoniae [36] = assay: Antibacterial activity against Klebsiella pneumoniae isolate 360 assessed as reduction of bacterial count at 16 ug/ml within 6 hrs in vitro pharmacodynamic model; format: functional
Klebsiella pneumoniae [37] = assay: Antibacterial activity against Klebsiella pneumoniae isolate 375 assessed as reduction of bacterial count at 32 ug/ml within 6 hrs in vitro pharmacodynamic model; format: functional
Klebsiella pneumoniae [38] = assay: Antibacterial activity against Klebsiella pneumoniae isolate 361 assessed as reduction of bacterial count at 64 ug/ml within 6 hrs in vitro pharmacodynamic model; format: functional

C[C@@H](O)[C@H]1C(=O)N2C(C(=O)O)=C(S[C@@H]3CN[C@H](C(=O)N(C)C)C3)[C@H](C)[C@H]12 [MEROPENEM]
MIC (Klebsiella pneumoniae [1]): 8 µg/mL (≈ 20.9 µM) | MIC (Klebsiella pneumoniae [2]): 8 µg/mL (≈ 20.9 µM) | MIC (Klebsiella pneumoniae [3]): 32 µg/mL (≈ 83.4 µM) | fT>MIC (Klebsiella pneumoniae [4]): 69% | fT>MIC (Klebsiella pneumoniae [5]): 69% | fT>MIC (Klebsiella pneumoniae [6]): 69% | fT>MIC (Klebsiella pneumoniae [7]): 47% | fT>MIC (Klebsiella pneumoniae [8]): 16% | fT>MIC (Klebsiella pneumoniae [9]): 0% | fT>MIC (Pseudomonas aeruginosa [10]): 69% | fT>MIC (Pseudomonas aeruginosa [11]): 47% | fT>MIC (Pseudomonas aeruginosa [12]): 47% | fT>MIC (Klebsiella pneumoniae [13]): 69% | fT>MIC (Klebsiella pneumoniae [14]): 38% | fT>MIC (Klebsiella pneumoniae [15]): 12% | fT>MIC (Pseudomonas aeruginosa [16]): 75% | fT>MIC (Pseudomonas aeruginosa [17]): 50% | fT>MIC (Klebsiella pneumoniae [18]): 100% | fT>MIC (Klebsiella pneumoniae [19]): 72% | fT>MIC (Klebsiella pneumoniae [20]): 0% | fT>MIC (Klebsiella pneumoniae [21]): 0% | fT>MIC (Klebsiella pneumoniae [22]): 0% | fT>MIC (Klebsiella pneumoniae [23]): 0% | fT>MIC (Pseudomonas aeruginosa [24]): 63% | fT>MIC (Pseudomonas aeruginosa [25]): 50% | fT>MIC (Klebsiella pneumoniae [26]): 78% | fT>MIC (Klebsiella pneumoniae [27]): 0% | fT>MIC (Pseudomonas aeruginosa [28]): 78% | fT>MIC (Pseudomonas aeruginosa [29]): 78% | fT>MIC (Pseudomonas aeruginosa [30]): 56% | log10cfu (Klebsiella pneumoniae [31]): >3 | log10cfu (Klebsiella pneumoniae [32]): >3 | log10cfu (Klebsiella pneumoniae [33]): >3 | log10cfu (Klebsiella pneumoniae [34]): >3 | log10cfu (Klebsiella pneumoniae [35]): >3 | log10cfu (Klebsiella pneumoniae [36]): >3 | log10cfu (Klebsiella pneumoniae [37]): >3 | log10cfu (Klebsiella pneumoniae [38]): >3
